According to ChEMBL document CHEMBL3751813, “Nonpeptidic Amphiphilic Xanthone Derivatives: Structure-Activity Relationship and Membrane-Targeting Properties” (J Med Chem, 2016):
Values after ≈ are worked out from the molar mass of the structure shown. Active and inactive are the calls of the source. No cut-off for these calls is given here.

Legend:
Staphylococcus aureus [1] = assay: Antibacterial activity against clinical isolates of Staphylococcus aureus DM4001R after 24 hrs by […]; assay type: functional
Staphylococcus aureus [2] = assay: Antibacterial activity against clinical isolates of methicillin-resistant Staphylococcus aureus DM9808R after 24 hrs by […]; assay type: functional
Staphylococcus aureus [3] = assay: Antibacterial activity against clinical isolates of methicillin-resistant Staphylococcus aureus DM21455 after 24 hrs by […]; assay type: functional; conditions: DM21455, 24 h
Bacillus cereus = assay: Antibacterial activity against clinical isolates of Bacillus cereus ATCC 11778 after 24 hrs by […]; assay type: functional; conditions: ATCC 11778, 24 h
[4] = Hemolytic activity against New Zealand white rabbit RBC after 1 hr by microplate reader analysis; assay type: ADME, cell-based, Oryctolagus cuniculus, Erythrocyte; conditions: rabbit red blood cells
In short: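 Rabbit RBCs spun from serum at 3,000 rpm for 10 min and washed twice in PBS. Mixed with compound in DMF at 4% v/v RBCs, 1 h at 37 °C. After centrifugation, hemoglobin in the supernatant read at 576 nm. 2% Triton X-100 was the positive control and 1% DMF the negative control.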

[5] = Selectivity index, ratio of HC50 for hemolytic activity against New Zealand white rabbit RBC to MIC for clinical isolates of Staphylococcus aureus DM4001
Staphylococcus aureus [6] = assay: Induction of membrane permeabilization in clinical isolates of Staphylococcus aureus DM4001 at MIC by SYTOX green uptake assay; assay type: functional
In short: (§1)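 Exponential-phase cells washed twice in 20 mM PBS pH 7 and adjusted to OD620 0.09. Given 3 µM SYTOX Green and kept in the dark until fluorescence was stable, then compound added. Fluorescence followed in a stirred cuvette at ex 504/em 523 nm. Melittin 10 µg/mL was the positive control. Run at least twice; one run reported.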

Staphylococcus aureus [7] = assay: Induction of membrane permeabilization in clinical isolates of Staphylococcus aureus DM4001 assessed as ATP leakage at MIC incubated for 10 mins by firefly luciferase based luminometry analysis; assay type: functional
In short: (§2)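 Exponential-phase cells washed twice in 20 mM PBS pH 7 and set to OD620 0.3. Exposed 10 min at 37 °C, then spun at 4000 rpm for 5 min. Supernatant mixed with luciferase reagent (1 mM DTT, 0.5 mM D-luciferin, 1.25 µg/mL firefly luciferase). Luminescence read over 30 cycles.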

[8] = Membrane permeabilization activity assessed as release of calcein from DOPC liposomes at 16 to 64 lipid:compound ratio incubated for 30 mins by fluorescence assay; assay type: ADME; conditions: 0.5 h
Staphylococcus aureus [9] = assay: Induction of membrane permeabilization in clinical isolates of Staphylococcus aureus DM4001 at 50 uM by SYTOX green uptake assay; assay type: functional; in short: as §1
Staphylococcus aureus [10] = assay: Induction of membrane permeabilization in clinical isolates of Staphylococcus aureus DM4001 assessed as ATP leakage at 50 uM incubated for 10 mins by firefly luciferase based luminometry analysis; assay type: functional; in short: as §2
[11] = Membrane permeabilization activity assessed as release of calcein from DOPE/DOPG liposomes at lipid:compound ratio of 8 incubated for 30 mins by fluorescence assay; assay type: ADME; conditions: 0.5 h
In short: (§3)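 Freeze-thawed, extruded, then gel-filtered. Final lipid 50 µM with compound added from DMF (<0.2%). Fluorescence at ex 490/em 520 nm over 30 min; 0.1% Triton X-100 defined 100% lysis.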

[12] = Membrane permeabilization activity assessed as release of calcein from DOPE/DOPG liposomes at lipid:compound ratio of 16 incubated for 30 mins by fluorescence assay; assay type: ADME; conditions: 0.5 h; in short: as §3
[13] = Membrane permeabilization activity assessed as release of calcein from DOPC liposomes at lipid:compound ratio of 4 incubated for 30 mins by fluorescence assay; assay type: ADME; conditions: 0.5 h; in short: as §3
[14] = Membrane permeabilization activity assessed as release of calcein from DOPC liposomes at lipid:compound ratio of 8 incubated for 30 mins by fluorescence assay; assay type: ADME; conditions: 0.5 h; in short: as §3
[15] = Membrane permeabilization activity assessed as release of calcein from DOPE/DOPG liposomes at lipid:compound ratio of => 16 incubated for 30 mins by fluorescence assay; assay type: ADME; conditions: 0.5 h; in short: as §3
[16] = Membrane permeabilization activity assessed as release of calcein from DOPC liposomes at lipid:compound ratio of => 16 incubated for 30 mins by fluorescence assay; assay type: ADME; conditions: 0.5 h; in short: as §3
[17] = Membrane permeabilization activity assessed as release of calcein from DOPE/DOPG liposomes at lipid:compound ratio of 4 incubated for 30 mins by fluorescence assay; assay type: ADME; conditions: 0.5 h; in short: as §3
Staphylococcus aureus [18] = assay: Bactericidal activity against clinical isolates of methicillin resistant Staphylococcus aureus DM21455 assessed as log reduction in viability measured up to 300 mins by time kill kinetic study; assay type: functional, organism-based
In short: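 Colonies from 18–22 h TSA plates suspended in 0.31 mM phosphate buffer pH 7.2 at 10^5–10^6 CFU/mL. Treated at 1×, 2× and 4× MIC at 35 °C, sampled at 10 min, 30 min, 1 h, 2 h and 5 h. Ten-fold dilutions spread on MHA, 35 °C for 48–72 h, colonies counted. Detection limit 100 CFU/mL; bactericidal means 3-log drop versus untreated.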

Staphylococcus aureus [19] = assay: Induction of membrane permeabilization in clinical isolates of Staphylococcus aureus DM4001 at 10 uM measured for 200 sec by SYTOX green influx assay; assay type: functional, organism-based; in short: as §1
Staphylococcus aureus [20] = assay: Induction of membrane disruption in clinical isolates of Staphylococcus aureus DM4001 assessed as membrane integrity incubated for 10 mins by live/dead baclight bacterial viability assay relative to control; assay type: functional; parameters: concentration or dose not given beside the values
In short: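 Exponential-phase cells washed in 0.9% saline, OD670 0.3, exposed to compound 10 min at room temperature. Pelleted, resuspended, then stained with SYTO 9 (10 µM) plus propidium iodide (60 µM) 15 min dark. Excitation 485 nm, emission 500–700 nm; green/red ratio converted to % damage using standards of 0–100% isopropanol-killed cells.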

[21] = Membrane permeabilization activity assessed as release of calcein from DOPE/DOPG large unilamellar vesicles at 0.125 to 0.5 compound:lipid ratio incubated for 30 mins by fluorescence assay; assay type: ADME; conditions: 0.5 h; in short: as §3
Staphylococcus aureus [22] = assay: Induction of membrane permeabilization in clinical isolates of Staphylococcus aureus DM4001 by SYTOX green uptake assay; assay type: functional; in short: as §1

Row | Structure (SMILES) | MIC (Staphylococcus aureus [1]) [µg/mL] | MIC (Staphylococcus aureus [2]) [µg/mL] | MIC (Staphylococcus aureus [3]) [µg/mL] | MIC (Bacillus cereus) [µg/mL] | HC50 at 1 h [4] [µg/mL] | Selectivity ratio [5] | Activity [11] | Activity [13] | Activity [14] | Activity [15] | Activity [16] | other results
1 | COc1c(OCCCCN(C)C)cc2oc3cc(OCCCCN(C)C)c(CC=C(C)C)c(O)c3c(=O)c2c1CC=C(C)C | 3.12 (≈ 5.13 µM) | 3.12 (≈ 5.13 µM) | 3.12 (≈ 5.13 µM) | 6.25 (≈ 10.3 µM) | 32.1 | 10.3 | – | – | – | – | – | Activity (Staphylococcus aureus [6]): 23925 cps; Activity (Staphylococcus aureus [7]): 3.769 µM; Activity [8]: Active
2 | COc1c(OCCCCN(C)Cc2ccccc2)cc2oc3cc(OCCCCN(C)Cc4ccccc4)c(CC=C(C)C)c(O)c3c(=O)c2c1CC=C(C)C | > 50 | > 50 | > 50 | > 50 | > 200 | – | – | – | – | – | – | Activity (Staphylococcus aureus [9]): 1778 cps; Activity (Staphylococcus aureus [10]): 574 nM
3 | CCCCN(CCCC)CCCCOc1cc2oc3cc(OCCCCN(CCCC)CCCC)c(OC)c(CC=C(C)C)c3c(=O)c2c(O)c1CC=C(C)C | > 50 | > 50 | > 50 | > 50 | > 200 | – | – | – | – | – | – | Activity (Staphylococcus aureus [9]): 1768 cps; Activity (Staphylococcus aureus [10]): 763 nM
4 | CCN(CC)CCCCOc1cc2oc3cc(OCCCCN(CC)CC)c(OC)c(CCC(C)C)c3c(=O)c2c(O)c1CCC(C)C | 3.12 (≈ 4.67 µM) | 12.5 (≈ 18.7 µM) | 25 (≈ 37.4 µM) | 25 (≈ 37.4 µM) | 48.6 | 15.6 | 58.6% | – | – | – | – | Activity [12]: 20.1%
5 | COc1c(OCCCCN2CC[C@H](N(C)C)C2)cc2oc3cc(OCCCCN4CC[C@H](N(C)C)C4)c(CC=C(C)C)c(O)c3c(=O)c2c1CC=C(C)C | 12.5 (≈ 16.7 µM) | 6.25 (≈ 8.37 µM) | 6.25 (≈ 8.37 µM) | 6.25 (≈ 8.37 µM) | 28.9 | 2.3 | – | – | – | – | – | Activity (Staphylococcus aureus [9]): 58191 cps; Activity (Staphylococcus aureus [10]): 7962 nM
6 | COc1c(O)cc2oc3cc(O)c(CC=C(C)C)c(O)c3c(=O)c2c1CC=C(C)C [MANGOSTIN] | 2 (≈ 4.87 µM) | – | – | – | – | 4.5 | 16% | 33.6% | 14.1% | < 10% | < 10% | –
7 | CCN(CC)CCCCOc1ccc2c(=O)c3c(O)cc(OCCCCN(CC)CC)cc3oc2c1 | > 50 | > 50 | > 50 | > 50 | > 200 | – | Not Active | Not Active | Not Active | Not Active | Not Active | Activity [17]: Not Active
8 | COc1c(O)cc2oc3cc(O)c(CCC(C)C)c(O)c3c(=O)c2c1CCC(C)C | > 50 | > 50 | > 50 | > 50 | > 200 | – | Not Active | Not Active | Not Active | Not Active | Not Active | Activity [17]: Not Active
9 | CN[C@@H](CC(C)C)C(=O)N[C@H]1C(=O)N[C@@H](CC(N)=O)C(=O)N[C@H]2C(=O)N[C@H]3C(=O)N[C@H](C(=O)N[C@@H](C(=O)O)c4cc(O)cc(O)c4-c4cc3ccc4O)[C@H](O)c3ccc(c(Cl)c3)Oc3cc2cc(c3O[C@H]2O[C@@H](CO)[C@H](O)[C@@H](O)[C@@H]2O[C@@H]2C[C@@](C)(N)[C@@H](O)[C@@H](C)O2)Oc2ccc(cc2Cl)[C@H]1O | – | – | – | – | – | – | – | – | – | – | – | Activity (Staphylococcus aureus [18]): inactive
10 | CCN(CC)CCCCOc1cc2oc3cc(OCCCCN(CC)CC)c(OC)c(CC=C(C)C)c3c(=O)c2c(O)c1CC=C(C)C | 0.39 (≈ 0.587 µM) | 0.78 (≈ 1.17 µM) | 0.39 (≈ 0.587 µM) | 3.12 (≈ 4.7 µM) | – | 50.4 | – | – | – | > 70% | > 70% | Activity (Staphylococcus aureus [19]): Active; Activity (Staphylococcus aureus [20]): 37.8%; Activity [21]: > 70%; Activity (Staphylococcus aureus [6]): 61679 cps; Activity (Staphylococcus aureus [7]): 2.235 µM
11 | CCN(CC)CCCCCCCCCCCCOc1cc2oc3cc(OCCCCCCCCCCCCN(CC)CC)c(OC)c(CC=C(C)C)c3c(=O)c2c(O)c1CC=C(C)C | > 50 | > 50 | > 50 | > 50 | > 200 | – | – | – | – | – | – | Activity (Staphylococcus aureus [19]): inactive; Activity (Staphylococcus aureus [20]): 99.9%; Activity [21]: 60%
12 | CCN(CC)CCCCOc1cc2oc3cc(OCCCCN(CC)CC)c(OC)c(CC=C(C)C)c3c(=O)c2c(OCCCCN(CC)CC)c1CC=C(C)C | 12.5 (≈ 15.8 µM) | 50 (≈ 63.1 µM) | 25 (≈ 31.6 µM) | 50 (≈ 63.1 µM) | > 200 | – | – | – | – | – | – | Activity (Staphylococcus aureus [22]): 4305.1 cps
13 | O=c1c2ccc(O)cc2oc2cc(O)cc(O)c12 | > 50 | > 50 | > 50 | > 50 | > 200 | – | Not Active | Not Active | Not Active | Not Active | Not Active | Activity [17]: Not Active
